Screens as filed in PubChem.
In the library only some 4% were active in any assay of this set; here they are far more common.
Hsp70 act – Hsp70 transcriptional activation, primary screen | activation, % at 10 µM | HeLa Hsp70 promoter luciferase reporter, luminescence; scaled: vehicle 0, proteasome-inhibitor control 100% | 200,000 tested, 0.04% active;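 active = activation above the mean across all tested compounds plus 3 SD, cutoff set per campaign, cut at about 5.5% in these data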;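 note: 100% = MG132 at 30 µM as the positive control and 0% = DMSO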
CHOP inhibitor – CHOP inhibition in unfolded protein response; inhibition, % at 10 µM; 220,000 tested, 3.8% active; CHO-K1 CHOP-promoter luciferase, tunicamycin-induced, 15-18 h;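 active = compounds that reduced the stress-induced luciferase reporter signal by more than about 70% of percent inhibition, limit read from the data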;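 note: 0% = tunicamycin plus vehicle and 100% = wells without tunicamycin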
S1P3 antagonist – S1P3 (human) receptor antagonism. Q99500. CHO S1P3 NFAT-BLA reporter, FRET fluorescence, antagonist mode. inhibition, % at 4.98 µM. 170,000 tested, 0.27% active. AID 485;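 active = inhibition above the plate cutoff, the mean inhibition of test wells on that plate plus 3 SD, cut at about 28% in these data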;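 note: cells challenged with S1P at its EC80 of 0.8 µM; blue over green emission ratio from cleaved BLA substrate after 4 h stimulation; 0% = S1P-stimulated wells and 100% = unstimulated DMSO-only wells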
Target sequence (Q99500 whole entry, looked up): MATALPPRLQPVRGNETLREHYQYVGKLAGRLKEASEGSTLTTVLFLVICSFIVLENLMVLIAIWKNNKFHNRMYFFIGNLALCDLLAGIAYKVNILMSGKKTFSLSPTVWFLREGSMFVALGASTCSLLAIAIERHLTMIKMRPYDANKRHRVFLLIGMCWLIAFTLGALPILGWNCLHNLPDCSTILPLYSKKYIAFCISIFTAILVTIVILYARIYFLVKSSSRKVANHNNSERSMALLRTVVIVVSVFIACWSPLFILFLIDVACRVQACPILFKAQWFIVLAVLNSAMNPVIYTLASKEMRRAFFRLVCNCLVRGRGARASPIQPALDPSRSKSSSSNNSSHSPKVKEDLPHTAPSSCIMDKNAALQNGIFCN
Mdm2 ligase inh – Mdm2 E3 ligase (human) inhibition | Q00987 | 210,000 tested, 0.11% active | signal enhancement, % at 5 µM | AID 1230 | cell-based MDM2 ubiquitination luciferase reporter, 2 h; 0 = plate control, 100 = twice control, blank-subtracted;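 active = signal enhancement of 30% or more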;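 note: luminescence tracks abundance of the self-degrading MDM2-luciferase fusion protein; higher signal means inhibition of MDM2 E3 ligase activity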
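Assay system: mammalian cells stably expressing self-ubiquitinating, self-degrading MDM2 E3–luciferase fusion. Quantity: 2000 cells in each well. Medium: DMEM culture medium. Compound dosing: single-point 5 µM. Timing: cell settling 4 h, compound treatment 2 h, both 37 °C. Technique: luciferase luminescence. Read-out basis: percent signal gain over controls, blank-subtracted. Benchmarks: plate controls and plate blanks.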
CHOP confirm – confirmation of CHOP induction inhibitors. shares compounds with CHOP inhibitor. CHO-CHOP promoter luciferase reporter, tunicamycin-induced, luminescence. inhibition, % at 10 µM. 2,100 tested, 45% active;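 active = mean of three repeat readings of reporter signal inhibition above a set limit, cut at about 70% in these data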;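 note: 0% = tunicamycin plus vehicle and 100% = wells lacking tunicamycin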
* marks the source's active call; other numbers are inactive results; · = no result shown.

SMILES	Hsp70 act	CHOP inhibitor	S1P3 antagonist	Mdm2 ligase inh	CHOP confirm
COc1ccccc1NS(=O)(=O)c1cc([N+](=O)[O-])ccc1N/N=C/c1c[nH]c2ccccc12	0	98*	·	-18	52
Fc1cc(F)c2nc(Nc3nc4cc5c(cc4s3)OCO5)sc2c1	0	109*	-5	2	84*
COc1ccccc1N1CCN(c2nc(-c3ccccc3)cc(C(F)(F)F)n2)CC1	0	-12	·	-5	·
Cc1ccc(Sc2ccc(/C=N/O)cc2[N+](=O)[O-])cc1	0	101*	·	-1	20
Cc1c2c(nc3nnnn13)CCCC2	0	7	5	-15	·
CCCCN(C(=O)NC(=O)Nc1ccccc1C)S(C)(=O)=O	0	20	39	24	·
CC(C)COc1ccc(C(=O)Nc2ccc(NC(=O)c3ccco3)c(Cl)c2)cc1	0	101*	·	-3	69
Cc1c(NN=C(C#N)C#N)c(=O)n(-c2ccccc2)n1C	0	-81	7	-10	·
Nc1nnnn1/N=C/c1cccc(OCc2ccccc2Cl)c1	0	104*	·	·	51
O=C(NNC(=O)c1cccc2ccccc12)c1ccc(-c2ccccc2)cc1	0	98*	-1	·	82*
Nc1c(C(=O)N/N=C/c2ccc(Cl)cc2)cnn1-c1ccccc1	·	19	0	-2	·
COc1ccc(-c2ccc(C#N)c(SCC(=O)Nc3sc4c(c3C#N)CCC4)n2)cc1OC	0	102*	·	-6	16
Cc1ccccc1C(C(=O)NC1CCCCC1)N(C(=O)CNC(=O)c1ccco1)c1cccnc1 (configuration not stated)	0	-1	-5	-3	·
CCCOC(=O)c1ccc(Oc2cn[nH]c2-c2ccc(OCC)cc2O)cc1	0	107*	-18	-12	124*
O=C(Nc1ccc(-c2nc3ncccc3o2)cc1)c1ccc(Br)o1	0	103*	24	-18	-18
Cc1c(C(=O)N/N=C/c2ccc(Cl)cc2)[nH]c2ccc(Cl)cc12	0	98*	-15	9	19
O=C(O)CCN1C(=O)/C(=C/c2cn(-c3ccccc3)nc2-c2cccs2)SC1=S	0	102*	-7	-6	-4
Cc1cc(C)nc(-n2cc(C(=O)c3cc(F)ccc3O)cn2)n1	0	97*	11	-14	27
Cc1ccc(NC(=O)c2nc[nH]c2C(=O)NCC(=O)OC(C)(C)C)cc1	·	3	·	-9	·
CC(C)(C)C1CCc2c(sc(N)c2C(N)=O)C1 (configuration not stated)	0	12	-20	-9	·
CCN1CCN(Cc2ccc(NC(=O)c3ccc(C)c(NC(=O)c4c[nH]c5cc(C(F)(F)F)ccc5c4=O)c3)cc2C(F)(F)F)CC1	·	104*	·	7	114*
Cc1cc(C(F)(F)F)c2c(=O)[nH]c(=O)n(Cc3ccccc3)c2n1	0	39	-14	-23	·
O=C1c2cccc3c([N+](=O)[O-])ccc(c23)C(=O)N1c1ccc(Cl)cn1	0	109*	·	-24	51
Cc1cc(NC(=O)COC(=O)c2cc(S(=O)(=O)N3CCOCC3)ccc2N2CCCCC2)no1	0	42	·	-4	·
CCOc1ccc(OCC(=O)Nc2ccc(OC)cc2[N+](=O)[O-])cc1	0	18	-22	-3	·
SMILES	Hsp70 act	CHOP inhibitor	S1P3 antagonist	Mdm2 ligase inh	CHOP confirm
Cc1cc(C)cc(Cn2ncc(Cl)c(Cl)c2=O)c1	0	106*	-6	-2	-31
Cc1ccc(Cl)cc1NC(=O)COC(=O)CC1CC2CCC1C2 (configuration not stated)	0	100*	·	-5	68
COc1ccc(CCC(C)Nc2ccc(F)c(F)c2)cc1 (configuration not stated)	0	59	0	4	·
Cc1ccc(NCC(=O)N/N=C/c2cccc(Oc3ccccc3)c2)cc1	0	101*	13	-15	85*
O=C1N(c2ccccc2)C[C@@H]2C[C@@H](c3cccs3)N3CCC[C@@]123	0	98*	-15	7	91*
Cc1ccc(NC(=O)c2ccc(NCCCN3CCOCC3)c([N+](=O)[O-])c2)cc1Cl	0	21	7	·	·
O=C(O)CC(NC(=O)Cc1ccc([N+](=O)[O-])cc1)c1ccc2c(c1)OCO2 (configuration not stated)	0	0	-10	-16	·
COC(=O)c1c(NC(=O)COC(=O)CCc2ccc(S(=O)(=O)N3CCOCC3)cc2)sc2c1CCC2	0	1	4	·	·
C/C(=N\N=C(/N)SC1CC(=O)N(c2ccc(Cl)c(Cl)c2)C1=O)c1cccs1 (configuration not stated)	0	110*	·	5	19
CC1=NN(c2ccccc2)C(=O)/C1=C\C=C\c1ccccc1	·	-19	-5	17	·
O=C(c1ccc(=O)oc1)N1CCCc2ccccc21	0	46	0	-9	·
COc1ccc(C2SCCN2C(=S)Nc2cccc(Cl)c2)cc1 (configuration not stated)	0	12	-6	-7	·
CCc1ccc(/C=C2\SC(=S)N(CCCC(=O)Nc3ccccn3)C2=O)cc1	-1	102*	·	-13	126*
CCOC(=O)c1nnc(-c2ccccc2)nc1Oc1ccc(Cl)cc1	0	106*	·	-20	-4
C=CC[n+]1c(-c2ccc(C)cc2)csc1Nc1c(C)n(C)n(-c2ccccc2)c1=O	0	28	4	-11	·
O=S(=O)(c1ccc(Cl)cc1)c1cnc(-c2cccnc2)nc1-c1ccccc1	0	99*	·	-11	12
Cc1ccc(-c2cc(-c3ccc(Cl)cc3)c(C#N)c(N)n2)o1	0	98*	-33	-11	5
Cc1cc(C(=O)OCC(=O)Nc2sc3c(c2C#N)CCC(C)C3)c2ccccc2n1 (configuration not stated)	0	-3	-20	2	·
CCCCCCCOC(=O)c1nc(Cl)c(Cl)c(N)c1Cl	0	99*	5	-10	55
C#CCSc1nncn1C(=O)/C=C/c1ccccc1	0	105*	·	-15	-8
CNc1ccc(/C=C2\COc3ccccc3C2=O)cc1[N+](=O)[O-]	-1	-56	·	-3	·
COCCNc1nc(-c2cc(C)c(C)cc2C)cs1	0	32	5	·	·
COC(=O)c1cc([N+](=O)[O-])c(-n2cncn2)c([N+](=O)[O-])c1	0	110*	-20	-2	17
O=C(NC1=C(Nc2ccc(Cl)cc2)C(=O)c2ccccc2C1=O)c1ccccc1	0	-53	-13	-4	·
O=S(=O)(c1ccc(Cl)cc1)c1snnc1-c1ccccc1	0	·	·	-15	-82
CC(C)=C1C2CCC1C(C(=O)Nc1sc(C)c(-c3ccc(C(C)C)cc3)c1C(N)=O)C2C(=O)O (configuration not stated)	0	103*	1	21	100*
CC1CC(=O)C2=C(C1)Nc1ccccc1SC2c1ccc(F)cc1 (configuration not stated)	0	12	9	-5	·
CC(/C=C1\SC(=O)N(CCCC(=O)O)C1=O)=C\c1ccccc1	-1	101*	-38	-39	110*
